Results reported in ChEMBL document CHEMBL4350999, “Enhanced tumor retention of NTSR1-targeted agents by employing a hydrophilic cysteine cathepsin inhibitor” (Eur J Med Chem, 2019).
Active and inactive are the calls of the source. The calls are words filed in the database; no cut-off is given here.

Key:
Cathepsin B [1] = target: T1, Cathepsin B (Homo sapiens, UniProt P07858); assay: Inhibition of human liver cathepsin B assessed as pseudo Michaelis-Menten constant at 10 nM using varying levels of Z-Arg-Arg-AMC as substrate measured every 5 mins for 1 hr by fluorescence assay
Procathepsin L [2] = target: T2, Procathepsin L (Homo sapiens, UniProt P07711); assay: Inhibition of human liver cathepsin L assessed as pseudo Michaelis-Menten constant at 10 nM using varying levels of Z-Phe-Arg-AMC as substrate measured every 5 mins for 1 hr by fluorescence assay
[3] = Drug retention in human HT-29 cells assessed as increase in mean fluorescence intensity at 5 uM incubated for 2 hrs and measured at 2 to 4 hrs using natEu labelled compound by lysotracker green staining based confocal microscopic analysis; format: ADME, cell-based; conditions: ht-29, 2 h
In short: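 HT-29 cells (1.25 × 10^5/well) loaded with natEu conjugate (5 μM), washed, then chased in fresh medium up to 24 h. Lysotracker Green (100 nM) applied 2 h before each read; cells fixed and imaged confocally at 405/488 nm. Per-cell mean fluorescence and Lysotracker co-localization quantified.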

[4] = Drug excretion in SCID mouse xenografted with human HT-29 cells using 177Lu labelled compound at 0.37 MBq/mouse, iv co-treated with D-lysine at 40 mg/kg measured at 24 hrs by gamma counter analysis; format: ADME, organism-based; conditions: in vivo
In short: (§1)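 Female SCID mice bearing s.c. flank HT-29 xenografts (5 × 10^6 cells in Matrigel, ~80 mm3). Given 10 μCi (0.37 MBq) 177Lu conjugate i.v. by tail vein; groups sacrificed at 4, 24, 72 h. Tissues weighed and gamma-counted as %ID/g, excretion as %ID; n = 5, mean ± SD. Blocking arms: colchicine 1 mg/kg i.p. beforehand, or D-lysine 40 mg/kg co-injected.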

[5] = Drug retention in tumor of mouse xenografted with human HT-29 cells assessed as tissue-conjugate adduct formation at 29.6 MBq co-treated with D-lysine at 40 mg/kg measured after 72 hrs using 177Lu labelled compound by SDS-PAGE analysis; format: ADME, organism-based, Neoplasm; conditions: in vivo
Cathepsin B [6] = target: T1, Cathepsin B; assay: Binding affinity to cathepsin B in human HT-29 cells assessed as intracellular adduct formation at 0.74 MBq incubated for 4 hrs in presence of DOTA-beta-ala-[N-alpha-Me8, Dmt11, Tle12] NT6-13 using 177Lu labelled compound by SDS-PAGE analysis; format: cell-based; set-up: dose or concentration left out as unconfirmed
In short: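 HT-29 cells (1 × 10^6/well) incubated 4 h at 37 °C with 177Lu conjugate (20 μCi, 0.74 MBq) in 1 mL medium, with or without E-64 (10 μM) or NTSR1 peptide N1 (20 μM). Cells washed and refed; at set times cells pooled, RIPA-lysed with protease inhibitor. Lysates heated 85 °C 2 min, run on 16% tris-glycine SDS-PAGE, and phosphor autoradiography taken after 72 h exposure.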

Procathepsin L [7] = target: T2, Procathepsin L; assay: Binding affinity to human liver cathepsin L assessed as protein-conjugate adduct formation at 0.74 MBq incubated for 30 mins in presence of E-64 using 177Lu labelled compound by SDS-PAGE analysis; conditions: 0.74 M
In short: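 Purified human liver CatB or CatL (3 nM) in 50 mM sodium acetate/1 mM EDTA pH 5.0 incubated 30 min with 177Lu conjugate (500,000 cpm) in Tris/MgCl2/DTT buffer pH 5.5, alone or with E-64 (10 μM) or N1 (20 μM). Mixtures heated 85 °C 2 min, run on 16% tris-glycine gel at 110 V for 90 min, and read by phosphor autoradiography.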

[8] = Drug uptake in blood of SCID mouse xenografted with human HT-29 cells pretreated for 1 hr with colchicine at 1 mg/kg, ip followed by 177Lu labelled compound at 0.37 MBq/mouse, iv measured at 24 hrs by gamma counter analysis; format: ADME, organism-based; conditions: in vivo; in short: as §1
[9] = Drug uptake in large intestine of SCID mouse xenografted with human HT-29 cells pretreated for 1 hr with colchicine at 1 mg/kg, ip followed by 177Lu labelled compound at 0.37 MBq/mouse, iv measured at 24 hrs by gamma counter analysis; format: ADME, organism-based; conditions: in vivo
In short: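 HT-29 flank xenografts in female SCID mice (5 × 10^6 cells in Matrigel, about 80 mm3). Colchicine 1 mg/kg was given i.p. before a tail-vein injection of 10 μCi (0.37 MBq) of purified 177Lu-conjugate. Tissues were taken at 24 h, weighed and gamma-counted as %ID/g; mean ± SD, n = 5.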

[10] = Drug uptake in SCID mouse xenografted with human HT-29 cells assessed as tumour retention pretreated for 1 hr with colchicine at 1 mg/kg, ip followed by 177Lu labelled compound at 0.37 MBq/mouse, iv measured at 24 hrs by gamma counter analysis; format: ADME, organism-based; conditions: in vivo; in short: as §1
[11] = Drug retention in kidney lysates of mouse xenografted with human HT-29 cells assessed as macromolecule associated radioactivity at 29.6 MBq measured after 72 hrs using 177Lu labelled compound by gamma counter analysis relative to control; format: ADME, tissue-based; conditions: in vivo
In short: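 HT-29 xenograft mice given 800 μCi (29.6 MBq) 177Lu conjugate i.v. and killed at 72 h. Tumor, liver and kidney homogenized in RIPA with protease inhibitor and supernatants run on SDS-PAGE autoradiography. Other supernatant aliquots filtered through 10 kDa MWCO devices to give the % macromolecule-associated radioactivity; n = 3.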

[12] = Drug uptake in pancreas of SCID mouse xenografted with human HT-29 cells using 177Lu labelled compound at 0.37 MBq/mouse, iv co-treated with D-lysine at 40 mg/kg measured at 24 hrs by gamma counter analysis; format: ADME, organism-based; conditions: in vivo
In short: (§2)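 Female SCID mice bore s.c. HT-29 xenografts (5 × 10^6 cells in Matrigel, about 80 mm3). D-lysine 40 mg/kg was co-injected i.v. with 10 μCi (0.37 MBq) of purified 177Lu-conjugate. Tissues were harvested at 24 h, weighed and gamma-counted, reported as %ID/g; mean ± SD, n = 5.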

[13] = Ratio of drug uptake in SCID mouse xenograted with human HT-29 cells assessed as tumour retention to drug uptake in liver of SCID mouse xenografted with human HT-29 cells cotreated with D-lysine at 40 mg/kg measured after 24 hrs using 177Lu labelled compound; format: ADME, organism-based, Tumor/Liver; conditions: in vivo
[14] = Drug uptake in bone of SCID mouse xenografted with human HT-29 cells using 177Lu labelled compound at 0.37 MBq/mouse, iv co-treated with D-lysine at 40 mg/kg measured at 24 hrs by gamma counter analysis; format: ADME, organism-based, Bone element; conditions: in vivo; in short: as §2
[15] = Ratio of drug uptake in SCID mouse xenograted with human HT-29 cells assessed as tumour retention to drug uptake in blood of SCID mouse xenografted with human HT-29 cells cotreated with D-lysine at 40 mg/kg measured after 24 hrs using 177Lu labelled compound; format: ADME, organism-based, Tumor/Blood
In short: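 HT-29 s.c. xenografts in female SCID mice. 177Lu conjugate given i.v. by tail vein at 10 μCi (0.37 MBq)/mouse, co-injected with D-lysine 40 mg/kg. Tissues were taken at 24 h, weighed and gamma counted. Uptake expressed as %ID/g (n = 5, mean ± SD); tumor-to-tissue ratios derived from these values.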

T2 sequence (P07711 114-333 limits assumed): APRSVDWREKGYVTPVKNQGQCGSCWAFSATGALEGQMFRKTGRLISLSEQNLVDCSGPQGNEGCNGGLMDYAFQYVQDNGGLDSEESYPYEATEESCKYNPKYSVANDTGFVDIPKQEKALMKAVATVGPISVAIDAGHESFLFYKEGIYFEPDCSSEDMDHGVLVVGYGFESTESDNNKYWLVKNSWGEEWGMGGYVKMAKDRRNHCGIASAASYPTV

K (Cathepsin B [1]) [µM]	K (Procathepsin L [2]) [µM]	Drug uptake [3]	Drug excretion [4] [%ID]	Drug uptake [5]	Activity (Cathepsin B [6])	Activity (Procathepsin L [7])	Drug uptake [8] [% ID/g]	Drug uptake [9] [% ID/g]	Drug uptake [10] [% ID/g]	Drug uptake [11] [%]	Drug uptake [12] [% ID/g]	Ratio [13]	Drug uptake [14] [% ID/g]	Kp at 24 h [15]	SMILES
182	37														Cc1cc(O)cc(C)c1C[C@H](NC(=O)[C@@H]1CCCN1C(=O)[C@H](CCCNC(=N)N)NC(=O)[C@H](CCCNC(=N)N)N(C)C(=O)[C@@H]1CCCN1C(=O)[C@H](CCCCN)NC(=O)[C@@H](CO)NC(=O)[C@@H](CO)NC(=O)[C@@H](CO)NC(=O)[C@H](Cc1cn(CCNC(=O)[C@H](CCCNC(=N)N)NC(=O)[C@H](CC(C)C)NC(=O)CCC(=O)O)nn1)NC(=O)CN1CCN(CC(=O)O)CCN(CC(=O)O)CCN(CC(=O)O)CC1)C(=O)N[C@H](C(=O)N[C@@H](CC(C)C)C(=O)O)C(C)(C)C
		Not Active	83	Active	inactive	inactive	0.06	0.67	1.7	80	0.14	9.6	0.6	299	Cc1cc(O)cc(C)c1C[C@H](NC(=O)[C@@H]1CCCN1C(=O)[C@H](CCCNC(=N)N)NC(=O)[C@H](CCCNC(=N)N)N(C)C(=O)[C@@H]1CCCN1C(=O)[C@H](CCCCN)NC(=O)[C@@H](CO)NC(=O)[C@@H](CO)NC(=O)[C@@H](CO)NC(=O)[C@H](Cc1cn(CCNC(=O)[C@H](CCCNC(=N)N)NC(=O)[C@H](CC(C)C)NC(=O)C2OC2C(=O)O)nn1)NC(=O)CN1CCN(CC(=O)O)CCN(CC(=O)O)CCN(CC(=O)O)CC1)C(=O)N[C@H](C(=O)N[C@@H](CC(C)C)C(=O)O)C(C)(C)C (stereo not given in full)
